Assay [1] concerns the target T1, Acetylcholinesterase (Rattus norvegicus, UniProt P37136).
T1 sequence (P37136 whole entry): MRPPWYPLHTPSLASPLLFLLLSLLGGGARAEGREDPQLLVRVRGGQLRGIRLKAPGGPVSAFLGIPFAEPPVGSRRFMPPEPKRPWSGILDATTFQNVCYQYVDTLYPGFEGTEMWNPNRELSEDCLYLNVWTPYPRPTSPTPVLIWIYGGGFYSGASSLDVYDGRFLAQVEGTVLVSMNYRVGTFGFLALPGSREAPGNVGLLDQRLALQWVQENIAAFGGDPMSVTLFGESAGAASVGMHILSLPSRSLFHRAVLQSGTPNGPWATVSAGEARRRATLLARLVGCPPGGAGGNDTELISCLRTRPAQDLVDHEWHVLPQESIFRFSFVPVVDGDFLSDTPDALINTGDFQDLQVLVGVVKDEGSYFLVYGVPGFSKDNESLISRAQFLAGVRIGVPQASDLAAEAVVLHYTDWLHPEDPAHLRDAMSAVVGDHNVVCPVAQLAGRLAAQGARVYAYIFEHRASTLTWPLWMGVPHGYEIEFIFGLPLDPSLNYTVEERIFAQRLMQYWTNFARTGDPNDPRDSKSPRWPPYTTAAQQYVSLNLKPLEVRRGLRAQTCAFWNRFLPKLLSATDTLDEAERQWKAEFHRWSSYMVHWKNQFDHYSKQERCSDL
As to the kind of experiment: Inhibition of AChE in rat cortex using acetylthiocholine iodide as substrate after 15 mins by Ellman's method. (In general: DTNB colorimetry detects thiols as they appear.)

Assay [2] can be described thus: Inhibition of BuChE in rat serum using butyrylthiocholine iodide as substrate after 15 mins by Ellman's method. Particulars: 0.25 h. The essentials:
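Rat serum (25%, 10 µL) in 100 µL with 1 mmol/L butyrylthiocholine iodide stock, pH 7.4 phosphate buffer and graded inhibitor levels, 37°C for 15 min; DTNB (0.2%) then added and absorbance read at 405 nm.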

For assay [3], the target named is Acetylcholinesterase (Electrophorus electricus, UniProt O42275). As to the kind of experiment: Inhibition of electric eel AChE using acetylthiocholine iodide as substrate after 15 mins by Ellman's method.
The species named for another assay is Rattus norvegicus. The assay can be described thus: Selectivity index, ratio of IC50 for rat serum BuChE to IC50 for rat cortex AChE.

Consider 37 molecules from ChEMBL document CHEMBL3576829, “Design, synthesis and evaluation of scutellarein-O-alkylamines as multifunctional agents for the treatment of Alzheimer's disease” (Eur J Med Chem, 2015).

One may read the IC50 as the concentration that inhibits the measured activity by half. The low end stands for greater potency, the high end for weaker potency.

Acetylcholinesterase (Electrophorus electricus, UniProt O42275), sequence (O42275 whole entry): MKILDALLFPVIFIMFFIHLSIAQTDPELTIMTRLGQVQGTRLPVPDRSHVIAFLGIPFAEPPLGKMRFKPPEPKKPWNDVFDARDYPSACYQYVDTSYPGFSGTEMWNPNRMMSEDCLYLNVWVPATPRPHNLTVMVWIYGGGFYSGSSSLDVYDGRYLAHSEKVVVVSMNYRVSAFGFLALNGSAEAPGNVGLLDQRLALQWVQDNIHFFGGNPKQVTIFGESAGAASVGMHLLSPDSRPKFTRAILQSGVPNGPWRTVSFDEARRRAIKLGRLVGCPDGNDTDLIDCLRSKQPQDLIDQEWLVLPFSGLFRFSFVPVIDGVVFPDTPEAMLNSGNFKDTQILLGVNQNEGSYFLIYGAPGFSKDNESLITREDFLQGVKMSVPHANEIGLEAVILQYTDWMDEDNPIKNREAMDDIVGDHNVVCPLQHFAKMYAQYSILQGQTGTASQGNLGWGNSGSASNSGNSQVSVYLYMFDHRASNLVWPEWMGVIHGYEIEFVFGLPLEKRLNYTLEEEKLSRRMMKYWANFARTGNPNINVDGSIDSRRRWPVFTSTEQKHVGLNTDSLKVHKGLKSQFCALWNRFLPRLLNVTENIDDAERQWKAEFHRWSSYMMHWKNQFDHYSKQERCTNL

`COc1cc2oc(-c3cccc(OCCCN4CCN(C)CC4)c3)cc(=O)c2c(OC)c1OC`: the IC50 at Acetylcholinesterase [1] was 7.47 µM; in assay [2], greater than 500 µM; at Acetylcholinesterase [3] it was 35.2 µM. Further, in the assay filed under Rattus norvegicus, the Ratio IC50 was greater than 66.9.
The corresponding values for `COc1cc2oc(-c3cccc(OCCN4CCN(Cc5ccccc5)CC4)c3)cc(=O)c2c(OC)c1OC` are 1.18 µM, greater than 500 µM, 2.91 µM and greater than 424.
As for `COc1cc2oc(-c3ccc(OCCCCN4CCN(C)CC4)cc3)cc(=O)c2c(OC)c1OC`, the IC50 turned out to be 1.07 µM on Acetylcholinesterase [1], 146 µM in assay [2] and 5.27 µM on Acetylcholinesterase [3]. Further, in the assay filed under Rattus norvegicus, the Ratio IC50 came to 136.
The corresponding values for `CCN(CCCOc1cccc(-c2cc(=O)c3c(OC)c(OC)c(OC)cc3o2)c1)Cc1ccccc1` are 5.4 µM, 101 µM, 20.4 µM and 18.7.
For the molecule `COc1cc2oc(-c3ccc(OCCCN(C)Cc4ccccc4)cc3)cc(=O)c2c(OC)c1OC`, the results for the half-maximal inhibitory concentration (IC50) (against Acetylcholinesterase [1]; in assay [2]; at Acetylcholinesterase [3]) were 2.62 µM, 136 µM and 11.5 µM, respectively. For the same molecule, the Ratio IC50 in the assay filed under Rattus norvegicus is 51.8.
`COc1cc2oc(-c3cccc(OCCCN4CCN(Cc5ccccc5)CC4)c3)cc(=O)c2c(OC)c1OC`: the IC50 against Acetylcholinesterase [1] was 3.12 µM; in assay [2] it was 149 µM; against Acetylcholinesterase [3] it was 1.59 µM. In the assay listed under Rattus norvegicus, the Ratio IC50 was found to be 47.7.
The corresponding values for `COc1cc2oc(-c3cccc(OCCCN(C)Cc4ccccc4)c3)cc(=O)c2c(OC)c1OC` are 5.17 µM, 117 µM, 25 µM and 22.7.
Regarding `COc1ccccc1CN(C)CCCOc1ccc(-c2cc(=O)c3c(O)c(OC)c(OC)cc3o2)cc1`, the results for the IC50 (on Acetylcholinesterase [1]; in assay [2]; against Acetylcholinesterase [3]) were 5 µM, greater than 500 µM and 31.1 µM, respectively. The Ratio IC50 in the assay filed under Rattus norvegicus was greater than 100.
For `CCN(CCCOc1cccc(-c2cc(=O)c3c(O)c(OC)c(OC)cc3o2)c1)Cc1ccccc1OC` the same measures were 1.58 µM, 240 µM, 4.5 µM and 152.
In the case of `COc1cc2oc(-c3cccc(OCCCCN4CCN(Cc5ccccc5)CC4)c3)cc(=O)c2c(OC)c1OC`, the half-maximal inhibitory concentration (IC50) against Acetylcholinesterase [1] is 4.03 µM; in assay [2], 109 µM; at Acetylcholinesterase [3], 25.3 µM. For the same molecule, the Ratio IC50 in the assay listed under Rattus norvegicus was found to be 27.
For `COc1ccccc1CN(C)CCCCOc1cccc(-c2cc(=O)c3c(OC)c(OC)c(OC)cc3o2)c1` the same measures were 2.61 µM, 85 µM, 12.2 µM and 32.6.
The corresponding values for `COc1cc2oc(-c3cccc(OCCN4CCN(C)CC4)c3)cc(=O)c2c(OC)c1OC` are 8.2 µM, greater than 500 µM, 22.5 µM and greater than 61.
In the case of `CCN(CCCOc1cccc(-c2cc(=O)c3c(OC)c(OC)c(OC)cc3o2)c1)Cc1ccccc1OC`, the IC50 against Acetylcholinesterase [1] was 0.33 µM; in assay [2], 77.2 µM; at Acetylcholinesterase [3], 1.78 µM. Further, the Ratio IC50 in the assay filed under Rattus norvegicus is 234.
For `COc1cc2oc(-c3cccc(OCCCCN4CCN(C)CC4)c3)cc(=O)c2c(OC)c1OC` the same measures were 0.25 µM, greater than 500 µM, 1.15 µM and greater than 2000.
For `COc1cc2oc(-c3cccc(OCCCCCCN(C)Cc4ccccc4)c3)cc(=O)c2c(OC)c1OC` the same measures were 2.13 µM, 78.7 µM, 6.13 µM and 36.9.
As for `COc1ccccc1CN(C)CCOc1cccc(-c2cc(=O)c3c(OC)c(OC)c(OC)cc3o2)c1`, the figures for the IC50 (against Acetylcholinesterase [1]; in assay [2]; at Acetylcholinesterase [3]) were 3.22 µM, 31.4 µM and 2.49 µM, respectively. Moreover, in the assay listed under Rattus norvegicus, the Ratio IC50 was found to be 9.8.
The corresponding values for `CCN(CCCCOc1cccc(-c2cc(=O)c3c(OC)c(OC)c(OC)cc3o2)c1)Cc1ccccc1OC` are 0.8 µM, 78.3 µM, 2.37 µM and 97.9.
For `CCN(CCOc1cccc(-c2cc(=O)c3c(OC)c(OC)c(OC)cc3o2)c1)Cc1ccccc1` the same measures were 3.37 µM, 79.6 µM, 3.8 µM and 23.6.
For `COc1ccccc1CN(C)CCCOc1cccc(-c2cc(=O)c3c(O)c(OC)c(OC)cc3o2)c1` the same measures were 8.1 µM, 354 µM, 28.6 µM and 43.7.
With `COc1cc2oc(-c3ccc(OCCCCCCN(C)Cc4ccccc4)cc3)cc(=O)c2c(OC)c1OC`, the IC50 is 0.99 µM against Acetylcholinesterase [1], 84.6 µM in assay [2] and 5.4 µM at Acetylcholinesterase [3]. Further, the Ratio IC50 in the assay filed under Rattus norvegicus was 85.5.
For `O=c1cc(-c2ccc(O)cc2)oc2cc(O)c(O)c(O)c12` [SCUTELLAREIN], the concentration for half-maximal inhibition (IC50) (on Acetylcholinesterase [1]; in assay [2]) was greater than 500 µM in each case.
For `COc1ccccc1CN(C)CCCOc1cccc(-c2cc(=O)c3c(OC)c(OC)c(OC)cc3o2)c1`, the IC50 against Acetylcholinesterase [1] came out at 0.38 µM; in assay [2], 75.4 µM; against Acetylcholinesterase [3] it was 1.59 µM. For the same molecule, in the assay filed under Rattus norvegicus, the Ratio IC50 came out at 198.
Regarding `COc1ccccc1CN(C)CCCCCCOc1ccc(-c2cc(=O)c3c(O)c(OC)c(OC)cc3o2)cc1`, the 50% inhibitory concentration (IC50) at Acetylcholinesterase [1] is 5.07 µM; in assay [2] it was greater than 500 µM; against Acetylcholinesterase [3] it was 22.6 µM. In addition, the Ratio IC50 in the assay listed under Rattus norvegicus is greater than 98.6.
Take `CCN(CCCCCCOc1ccc(-c2cc(=O)c3c(OC)c(OC)c(OC)cc3o2)cc1)Cc1ccccc1`: the IC50 against Acetylcholinesterase [1] was 0.34 µM; in assay [2], greater than 500 µM; against Acetylcholinesterase [3] it was 2.83 µM. In the assay listed under Rattus norvegicus, the Ratio IC50 is greater than 1470.
For `COc1cc2oc(-c3ccc(OCCCCN4CCN(Cc5ccccc5)CC4)cc3)cc(=O)c2c(OC)c1OC` the same measures were 2.56 µM, 131 µM, 8.53 µM and 51.1.
On to `COc1cc2oc(-c3cccc(OCCN(C)Cc4ccccc4)c3)cc(=O)c2c(OC)c1OC`, for which the IC50 against Acetylcholinesterase [1] was 9.2 µM; in assay [2], 87.9 µM; against Acetylcholinesterase [3], 35.7 µM. Besides, the Ratio IC50 in the assay listed under Rattus norvegicus came out at 9.6.
With `COc1cc2oc(-c3ccc(OCCCCCCN4CCN(Cc5ccccc5)CC4)cc3)cc(=O)c2c(OC)c1OC`, the figures for the IC50 (on Acetylcholinesterase [1]; in assay [2]; on Acetylcholinesterase [3]) were 8.07 µM, greater than 500 µM and 26.5 µM, respectively. Further, the Ratio IC50 in the assay listed under Rattus norvegicus was greater than 62.
The corresponding values for `COc1cc2oc(-c3cccc(OCCCCCCN4CCN(Cc5ccccc5)CC4)c3)cc(=O)c2c(OC)c1OC` are 7.33 µM, greater than 500 µM, 21.4 µM and greater than 68.2.
For `COc1cc2oc(-c3cccc(OCCCCN(C)Cc4ccccc4)c3)cc(=O)c2c(OC)c1OC` the same measures were 4.53 µM, 90.7 µM, 18.4 µM and 20.
For `CCN(CCCCCCOc1cccc(-c2cc(=O)c3c(OC)c(OC)c(OC)cc3o2)c1)Cc1ccccc1` the same measures were 2.03 µM, 52.1 µM, 12.2 µM and 25.7.
Take `COc1ccccc1CN(C)CCCCOc1ccc(-c2cc(=O)c3c(O)c(OC)c(OC)cc3o2)cc1`: the IC50 against Acetylcholinesterase [1] is 3.43 µM; in assay [2], greater than 500 µM; against Acetylcholinesterase [3], 14.4 µM. Moreover, the Ratio IC50 in the assay listed under Rattus norvegicus is greater than 146.
For `COc1ccccc1CN(C)CCCCCCOc1ccc(-c2cc(=O)c3c(OC)c(OC)c(OC)cc3o2)cc1` the same measures were 0.45 µM, 96.1 µM, 2.23 µM and 214.
As for `CCN(CCCCCCOc1cccc(-c2cc(=O)c3c(OC)c(OC)c(OC)cc3o2)c1)Cc1ccccc1OC`, the IC50 against Acetylcholinesterase [1] stood at 0.22 µM; in assay [2] it was 41.6 µM; against Acetylcholinesterase [3], 1.3 µM. In addition, in the assay filed under Rattus norvegicus, the Ratio IC50 was found to be 189.
For the molecule `COc1ccccc1CN(C)CCCCCCOc1cccc(-c2cc(=O)c3c(O)c(OC)c(OC)cc3o2)c1`, the IC50 on Acetylcholinesterase [1] worked out at 1.59 µM; in assay [2], 404 µM; on Acetylcholinesterase [3], 5.8 µM. Besides, the Ratio IC50 in the assay listed under Rattus norvegicus amounted to 254.
Turning to `CCN(CCCCOc1cccc(-c2cc(=O)c3c(O)c(OC)c(OC)cc3o2)c1)Cc1ccccc1OC`, the IC50 was 2.4 µM against Acetylcholinesterase [1], greater than 500 µM in assay [2] and 7.97 µM against Acetylcholinesterase [3]. Besides, in the assay filed under Rattus norvegicus, the Ratio IC50 was greater than 208.
The corresponding values for `CCN(CCCCCCOc1cccc(-c2cc(=O)c3c(O)c(OC)c(OC)cc3o2)c1)Cc1ccccc1OC` are 1.27 µM, 484 µM, 0.77 µM and 381.
For `COc1cc2oc(-c3ccc(OCCCN4CCN(C)CC4)cc3)cc(=O)c2c(OC)c1OC` the same measures were 8.3 µM, greater than 500 µM, 34.7 µM and greater than 60.2.
